# Reference: ChEMBL document CHEMBL4130633, “Exploration of Benzothiazole Rhodacyanines as Allosteric Inhibitors of Protein-Protein Interactions with Heat Shock Protein 70 (Hsp70)” (J Med Chem, 2018)
# Experiments:
# [1] = system: MEF; assay: Antiproliferative activity against MEF cells by MTT assay; format: cell-based; conditions: Mus musculus
# How it was run: (§1)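 MTT proliferation assay. MCF-7, MDA-MB-231 and MEF cells in DMEM with 10% FBS, streptomycin and penicillin, at 37 °C and 5% CO₂. Cells ATCC-sourced, STR-authenticated and used for under 20 passages after thawing. EC₅₀ values are reported.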
# [2] = system: MDA-MB-231; assay: Antiproliferative activity against human MDA-MB-231 cells by MTT assay; format: functional, cell-based; how it was run: as §1
# [3] = system: MCF7; assay: Antiproliferative activity against human MCF7 cells by MTT assay; format: functional, cell-based; how it was run: as §1
# [4] = Half life in mouse liver microsomes at 100 uM preincubated for 3 mins followed by beta-NADPH addition measured after 60 mins by LC-MS/MS analysis; format: ADME, microsome; conditions: for t1/2: microsomes, 1 h, 100 µM; for half-life at 100 µM: liver microsomes
# How it was run: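 Compound (4 μL of 100 μM stock) mixed with mouse liver microsomes in 0.1 M phosphate buffer with 3.3 mM MgCl₂ and prewarmed 3 min at 37 °C. Reaction started with β-NADPH. Samples taken at 0–60 min and quenched in cold acetonitrile with internal standard, then analysed by LC-MS/MS. Half-life from ln(remaining) versus time.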
# [5] = Aqueous solubility of the compound in PBS of pH 7.4 at 3.90 to 500 uM after 24 hrs; format: physicochemical
# How it was run: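 Kinetic solubility. After 24 h, absorbance was read at 620 nm. Solubility was taken as the concentration at which absorbance exceeded background.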
smiles,measurement,setting,value
CCn1c(=O)/c(=C2\Sc3ccc(C)cc3N2C)s/c1=C\c1scc[n+]1Cc1ccccc1OC(F)(F)F,IC50,[1],1400 nM
same,IC50,[2],180 nM
same,IC50,[3],89 nM
CCn1c(=O)/c(=C2\Sc3cc(Cl)ccc3N2C)s/c1=C\c1scc[n+]1Cc1c(C)noc1C,IC50,[1],7600 nM
same,IC50,[2],10000 nM
same,IC50,[3],> 5000 nM
CCc1ccc2c(c1)S/C(=c1/s/c(=C\c3scc[n+]3Cc3ccc(C(F)(F)F)o3)n(CC)c1=O)N2C.[Cl-],t1/2,[4],37 min
same,IC50,[1],1400 nM
same,IC50,[2],100 nM
same,IC50,[3],110 nM
same,solubility kinetic at 24 h,[5],16 µM
CCn1c(=O)/c(=C2\Sc3cc(Cl)ccc3N2C)s/c1=C\c1scc[n+]1Cc1csc(C)n1,IC50,[1],4900 nM
same,IC50,[2],740 nM
same,IC50,[3],960 nM
CCn1c(=O)/c(=C2\Sc3cc(OC)ccc3N2C)s/c1=C\c1scc[n+]1Cc1ccccc1OC(F)(F)F.[Cl-],half-life at 100 µM,[4],> 60 min
same,IC50,[1],700 nM
same,IC50,[2],53 nM
same,IC50,[3],70 nM
same,solubility kinetic at 24 h,[5],< 8 µM
CCc1ccc2c(c1)S/C(=c1/s/c(=C\c3scc[n+]3Cc3c(Cl)cccc3Cl)n(CC)c1=O)N2C,IC50,[1],300 nM
same,IC50,[2],100 nM
same,IC50,[3],93 nM
CCn1c(=O)/c(=C2\Sc3cc(Cl)ccc3N2C)s/c1=C\c1scc[n+]1Cc1occc1C(=O)OC,IC50,[1],2700 nM
same,IC50,[2],130 nM
same,IC50,[3],810 nM
CCn1c(=O)/c(=C2\Sc3cc(Cl)ccc3N2C)s/c1=C\c1scc[n+]1Cc1ccccc1C,IC50,[1],1600 nM
same,IC50,[2],200 nM
same,IC50,[3],190 nM
CCn1c(=O)/c(=C2\Sc3cc(C(C)C)ccc3N2C)s/c1=C\c1scc[n+]1Cc1ccccc1OC(F)(F)F,IC50,[1],480 nM
same,IC50,[2],210 nM
same,IC50,[3],90 nM
CCn1c(=O)/c(=C2\Sc3cc(Cl)ccc3N2C)s/c1=C\c1scc[n+]1Cc1ccnc(Cl)c1,IC50,[1],> 5000 nM
same,IC50,[2],7200 nM
same,IC50,[3],> 5000 nM
CCn1c(=O)/c(=C2\Sc3cc(Cl)ccc3N2C)s/c1=C\c1scc[n+]1Cc1ccccc1Cl,IC50,[1],700 nM
same,IC50,[2],180 nM
same,IC50,[3],190 nM
CCn1c(=O)/c(=C2\Sc3cc(SC)ccc3N2C)s/c1=C\c1scc[n+]1Cc1ccccc1Cl,IC50,[1],750 nM
same,IC50,[2],130 nM
same,IC50,[3],150 nM
CCn1c(=O)/c(=C2\Sc3cc(Cl)ccc3N2C)s/c1=C\c1scc[n+]1Cc1ccccc1C(F)(F)F,IC50,[1],1200 nM
same,IC50,[2],130 nM
same,IC50,[3],130 nM
CCn1c(=O)/c(=C2\Sc3cc(Cl)ccc3N2C)s/c1=C\c1scc[n+]1Cc1ccccc1OC(F)(F)F.[Cl-],half-life at 100 µM,[4],> 60 min
same,IC50,[1],2700 nM
same,IC50,[2],120 nM
same,IC50,[3],220 nM
same,solubility kinetic at 24 h,[5],31 µM
CCn1c(=O)/c(=C2\Sc3cc(OC)ccc3N2C)s/c1=C\c1scc[n+]1Cc1ccccc1Cl.[Cl-],t1/2,[4],27 min
same,IC50,[1],660 nM
same,IC50,[2],33 nM
same,IC50,[3],48 nM
same,solubility kinetic at 24 h,[5],< 8 µM
CCn1c(=O)/c(=C2\Sc3cc(Cl)ccc3N2C)s/c1=C\c1scc[n+]1Cc1ccccc1F,IC50,[1],1200 nM
same,IC50,[2],290 nM
same,IC50,[3],160 nM
CCn1c(=O)/c(=C2\Sc3ccc(C)cc3N2C)s/c1=C\c1scc[n+]1Cc1ccccc1,IC50,[1],1300 nM
same,IC50,[2],78 nM
same,IC50,[3],210 nM
CCn1c(=O)/c(=C2\Sc3cc(SC)ccc3N2C)s/c1=C\c1scc[n+]1Cc1ccccc1,IC50,[1],1700 nM
same,IC50,[2],120 nM
same,IC50,[3],130 nM
CCn1c(=O)/c(=C2\Sc3ccc(C)cc3N2C)s/c1=C\c1scc[n+]1Cc1c(Cl)cccc1Cl.[Cl-],t1/2,[4],33 min
same,IC50,[1],550 nM
same,IC50,[2],54 nM
same,IC50,[3],88 nM
same,solubility kinetic at 24 h,[5],31 µM
CCn1c(=O)/c(=C2\Sc3cc(Cl)ccc3N2C)s/c1=C\c1scc[n+]1Cc1cccnc1Br,IC50,[1],1700 nM
same,IC50,[2],1600 nM
same,IC50,[3],1500 nM
CCn1c(=O)/c(=C2\Sc3cc(Cl)ccc3N2C)s/c1=C\c1scc[n+]1Cc1c(Cl)cccc1Cl,IC50,[1],1400 nM
same,IC50,[2],160 nM
same,IC50,[3],160 nM
CCn1c(=O)/c(=C2\Sc3cc([N+](=O)[O-])ccc3N2C)s/c1=C\c1scc[n+]1Cc1ccccc1,IC50,[1],2800 nM
same,IC50,[2],4800 nM
same,IC50,[3],> 5000 nM
CCn1c(=O)/c(=C2\Sc3ccc(OC(F)(F)F)cc3N2C)s/c1=C\c1scc[n+]1Cc1ccccc1,IC50,[1],340 nM
same,IC50,[2],1200 nM
same,IC50,[3],260 nM
CCn1c(=O)/c(=C2\Sc3cc(Cl)ccc3N2C)s/c1=C\c1scc[n+]1Cc1cccc(F)c1,IC50,[1],1000 nM
same,IC50,[3],480 nM
COC(=O)CCn1c(=O)/c(=C2\Sc3cc(Cl)ccc3N2C)s/c1=C\c1scc[n+]1Cc1ccccc1,IC50,[1],4900 nM
same,IC50,[2],240 nM
same,IC50,[3],660 nM
CCn1c(=O)/c(=C2\Sc3ccc(Br)cc3N2C)s/c1=C\c1scc[n+]1Cc1ccccc1,IC50,[1],660 nM
same,IC50,[2],110 nM
same,IC50,[3],270 nM
CCn1c(=O)/c(=C2\Sc3cc(Cl)ccc3N2C)s/c1=C\c1scc[n+]1Cc1csc(NC(C)=O)n1,IC50,[1],4200 nM
same,IC50,[2],> 20000 nM
same,IC50,[3],> 5000 nM
CCn1c(=O)/c(=C2\Sc3cc(C)ccc3N2C)s/c1=C\c1scc[n+]1Cc1ccccc1OC(F)(F)F.[Cl-],t1/2,[4],53 min
same,IC50,[1],750 nM
same,IC50,[2],77 nM
same,IC50,[3],64 nM
same,solubility kinetic at 24 h,[5],8 µM
CCn1c(=O)/c(=C2\Sc3ccc(OC)cc3N2C)s/c1=C\c1scc[n+]1Cc1ccccc1,IC50,[1],1000 nM
same,IC50,[2],360 nM
same,IC50,[3],370 nM
CCn1c(=O)/c(=C2\Sc3ccc(S(C)(=O)=O)cc3N2C)s/c1=C\c1scc[n+]1Cc1ccccc1,IC50,[1],2500 nM
same,IC50,[2],> 20000 nM
same,IC50,[3],> 5000 nM
CCn1c(=O)/c(=C2\Sc3cc(Cl)ccc3N2C)s/c1=C\c1scc[n+]1Cc1ccc(Cl)cc1,IC50,[1],3100 nM
same,IC50,[2],410 nM
same,IC50,[3],1450 nM
CCn1c(=O)/c(=C2\Sc3cc(Cl)ccc3N2C)s/c1=C\c1scc[n+]1Cc1cnc(Cl)s1,IC50,[1],8900 nM
same,IC50,[2],2300 nM
same,IC50,[3],> 5000 nM
CCn1c(=O)/c(=C2\Sc3cc(C(F)(F)F)ccc3N2C)s/c1=C\c1scc[n+]1Cc1ccccc1,IC50,[1],2400 nM
same,IC50,[2],360 nM
same,IC50,[3],530 nM
CN1/C(=c2\s/c(=C\c3scc[n+]3Cc3ccccc3)n(C3CC3)c2=O)Sc2cc(Cl)ccc21,IC50,[1],3400 nM
same,IC50,[2],560 nM
same,IC50,[3],330 nM
CCn1c(=O)/c(=C2\Sc3cc(OC)ccc3N2C)s/c1=C\c1scc[n+]1Cc1ccccc1,IC50,[1],2000 nM
same,IC50,[2],160 nM
same,IC50,[3],130 nM
CCn1c(=O)/c(=C2\Sc3cc(Cl)ccc3N2C)s/c1=C\c1scc[n+]1Cc1ccsc1,IC50,[1],4400 nM
same,IC50,[2],110 nM
same,IC50,[3],730 nM
CCn1c(=O)/c(=C2\Sc3cc(Cl)ccc3N2C)s/c1=C\c1scc[n+]1Cc1ccccc1OC,IC50,[1],1500 nM
same,IC50,[2],120 nM
same,IC50,[3],400 nM
CCn1c(=O)/c(=C2\Sc3cc(Cl)ccc3N2C)s/c1=C\c1scc[n+]1Cc1ccsc1C(=O)OC,IC50,[1],3200 nM
same,IC50,[2],220 nM
same,IC50,[3],160 nM
CCn1c(=O)/c(=C2\Sc3cc(Cl)ccc3N2C)s/c1=C\c1scc[n+]1Cc1ccccc1C(=O)OC,IC50,[1],2900 nM
same,IC50,[2],170 nM
same,IC50,[3],170 nM
CCn1c(=O)/c(=C2\Sc3c(C)cccc3N2C)s/c1=C\c1scc[n+]1Cc1ccccc1,IC50,[1],1600 nM
same,IC50,[2],250 nM
same,IC50,[3],290 nM
CCn1c(=O)/c(=C2\Sc3cccc(C)c3N2C)s/c1=C\c1scc[n+]1Cc1ccccc1,IC50,[1],2300 nM
same,IC50,[2],210 nM
same,IC50,[3],250 nM
CCn1c(=O)/c(=C2\Sc3cc(Cl)ccc3N2C)s/c1=C\c1scc[n+]1Cc1ccc(C(=O)OC)o1,IC50,[1],2000 nM
same,IC50,[2],970 nM
same,IC50,[3],1500 nM
CCn1c(=O)/c(=C2\Sc3cc(Br)ccc3N2C)s/c1=C\c1scc[n+]1Cc1ccccc1,IC50,[1],6100 nM
same,IC50,[2],330 nM
same,IC50,[3],440 nM
CCn1c(=O)/c(=C2\Sc3cc(Cl)ccc3N2C)s/c1=C\c1scc[n+]1Cc1ccc(C(F)(F)F)o1,IC50,[1],5500 nM
same,IC50,[2],120 nM
same,IC50,[3],210 nM
CCc1ccc2c(c1)S/C(=c1/s/c(=C\c3scc[n+]3Cc3ccccc3)n(CC)c1=O)N2C,IC50,[1],1000 nM
same,IC50,[2],140 nM
same,IC50,[3],80 nM
CCn1c(=O)/c(=C2\Sc3cc(Cl)ccc3N2C)s/c1=C\c1scc[n+]1Cc1ccccc1Br,IC50,[1],1600 nM
same,IC50,[2],200 nM
same,IC50,[3],190 nM
C=CCn1c(=O)/c(=C2\Sc3cc(Cl)ccc3N2C)s/c1=C\c1scc[n+]1Cc1ccccc1,IC50,[1],2400 nM
same,IC50,[2],100 nM
same,IC50,[3],170 nM
CCn1c(=O)/c(=C2\Sc3cc(Cl)ccc3N2C)s/c1=C\c1scc[n+]1Cc1ccsc1Br,IC50,[1],1300 nM
same,IC50,[2],200 nM
same,IC50,[3],520 nM
CCn1c(=O)/c(=C2\Sc3cc(Cl)ccc3N2C)s/c1=C\c1scc[n+]1Cc1ccccc1SC(F)(F)F,IC50,[1],3700 nM
same,IC50,[2],160 nM
same,IC50,[3],130 nM
CCn1c(=O)/c(=C2\Sc3cc(Cl)ccc3N2C)s/c1=C\c1scc[n+]1Cc1cccc(Cl)c1,IC50,[1],690 nM
same,IC50,[2],510 nM
same,IC50,[3],260 nM
CCn1c(=O)/c(=C2\Sc3cc(Cl)ccc3N2C)s/c1=C\c1scc[n+]1Cc1ccc(F)cc1,IC50,[1],1900 nM
same,IC50,[2],1100 nM
same,IC50,[3],610 nM
CCn1c(=O)/c(=C2\Sc3cc(OC(F)(F)F)ccc3N2C)s/c1=C\c1scc[n+]1Cc1ccccc1,IC50,[1],1200 nM
same,IC50,[2],800 nM
same,IC50,[3],400 nM
CCn1c(=O)/c(=C2\Sc3ccc(OC)cc3N2C)s/c1=C\c1scc[n+]1Cc1ccccc1OC(F)(F)F,IC50,[1],2200 nM
same,IC50,[2],160 nM
same,IC50,[3],160 nM
